Laboratory results taken from ChEMBL document CHEMBL1208693, “Synthesis and evaluation of novel antifungal agents-quinoline and pyridine amide derivatives” (2010).
In brackets after ≈: the same amount, converted by molar mass.

How the values were obtained:
Format in all cases: functional
Aspergillus fumigatus = test: Antifungal activity against Aspergillus fumigatus Tsukuba after 2 days by broth-microdilution method; settings: 48 h
Procedure, shortened: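 CLSI M38-A2 broth microdilution, slightly modified. Conidia came from a one-week PDA culture at 35 °C and were stored at −80 °C. Inoculum was 2×10^3–2×10^4 conidia/mL. Compounds were serially twofold diluted from DMSO stock to final concentrations of 0.05–200 µg/mL; the control was 1% DMSO. Plates were incubated at 35 °C for 2 days. MIC was the lowest concentration giving a visually prominent turbidity decrease versus control.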

Candida albicans [1] = test: Antifungal activity against Candida albicans E81022 after 2 days by broth-microdilution method; settings: E81022, 48 h
Procedure, shortened: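 Yeast broth microdilution following CLSI M27-A3, slightly modified. Cells were subcultured in Sabouraud dextrose broth at 35 °C for 1–2 days, then inoculated at 2×10^3–2×10^4 cells/mL. Compounds in twofold DMSO dilutions gave final concentrations of 0.05–200 µg/mL; the control was 1% DMSO. Incubation was 35 °C for 2 days. MIC was the lowest concentration with a visually prominent turbidity drop relative to control.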

Saccharomyces cerevisiae [2] = test: Antifungal activity against Saccharomyces cerevisiae KE743 […] after 2 days by broth-microdilution method; settings: KE743, 48 h
Procedure, shortened: (§1)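 Broth microdilution (modified CLSI M27-A3) on S. cerevisiae KE743 (control) and KE744 (GWT1 overexpressed from GAPDH promoter), precultured in SD ura- at 30 °C for 1–2 days. Inoculum 2 × 10^3–2 × 10^4 cells/ml. Twofold dilutions at 0.05–200 µg/mL final, from DMSO; 1% DMSO control. Incubated 30 °C, 2 days. MIC is the lowest concentration with a prominent visual turbidity decrease; KE744/KE743 MICs compared.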

Saccharomyces cerevisiae [3] = test: Ratio of MIC for Saccharomyces cerevisiae KE744 to Saccharomyces cerevisiae KE743 […]; procedure, shortened: as §1
Saccharomyces cerevisiae [4] = test: Antifungal activity against Saccharomyces cerevisiae KE744 after 2 days by broth-microdilution method; settings: KE744, 48 h
Procedure, shortened: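 S. cerevisiae strain overexpressing GWT1 from the GAPDH promoter, grown in SD ura- medium at 30 °C for 1–2 days. Modified CLSI broth microdilution used 2×10^3–2×10^4 cells/mL. Final compound concentrations were 0.05–200 µg/mL from twofold DMSO dilutions, with 1% DMSO as control. Incubation was 30 °C for 2 days. MIC was the lowest concentration visibly and prominently reducing turbidity versus control.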

Candida albicans [5] = test: Ratio of compound MIC to Amphotericin B MIC for Candida albicans E81022

Structure (SMILES) | MIC (Aspergillus fumigatus) | MIC (Candida albicans [1]) | MIC (Saccharomyces cerevisiae [2]) | Ratio (Saccharomyces cerevisiae [3]) | MIC (Saccharomyces cerevisiae [4]) | Ratio (Candida albicans [5])
C[C@@H]1[C@H](O)[C@@H](C)/C=C/C=C/C=C/C=C/C=C/C=C/C=C/[C@H](O[C@@H]2O[C@H](C)[C@@H](O)[C@H](N)[C@@H]2O)C[C@@H]2O[C@](O)(C[C@@H](O)C[C@@H](O)[C@H](O)CC[C@@H](O)C[C@@H](O)CC(=O)O[C@H]1C)C[C@H](O)[C@H]2C(=O)O [AMPHOTERICIN B] | 0.78 µg/mL (≈ 0.844 µM) | 1.56 µg/mL (≈ 1.69 µM) | 0.78 µg/mL (≈ 0.844 µM) | 1 | 0.78 µg/mL (≈ 0.844 µM) | –
Nc1ccc(C(=O)NCc2ccc(Oc3cccc(F)c3)s2)cn1 | – | 1.56 µg/mL (≈ 4.54 µM) | 1.56 µg/mL (≈ 4.54 µM) | >8 | > 12.5 µg/mL | –
O=C(NCc1ccc(Oc2cccc(F)c2)s1)c1ccc2ncccc2c1 | 1.56 µg/mL (≈ 4.12 µM) | 0.1 µg/mL (≈ 0.264 µM) | 0.025 µg/mL (≈ 0.0661 µM) | 128 | 3.13 µg/mL (≈ 8.27 µM) | 2
CCCCc1ccc(Cc2nccc3ccccc23)cc1 | – | 1.56 µg/mL (≈ 5.66 µM) | – | – | – | –
Nc1ccc(C(=O)NCc2ccc(Oc3ccc(F)cc3)s2)c(N)n1 | 0.78 µg/mL (≈ 2.18 µM) | 0.39 µg/mL (≈ 1.09 µM) | 0.78 µg/mL (≈ 2.18 µM) | 16 | 12.5 µg/mL (≈ 34.9 µM) | 2
Nc1ncccc1C(=O)NCc1ccc(Cc2ccccc2)s1 | 0.78 µg/mL (≈ 2.41 µM) | 0.05 µg/mL (≈ 0.155 µM) | – | – | – | 2
Nc1ccc(C(=O)NCc2ccc(Oc3ccccc3)s2)c(N)n1 | 1.56 µg/mL (≈ 4.58 µM) | 0.78 µg/mL (≈ 2.29 µM) | 1.56 µg/mL (≈ 4.58 µM) | >8 | > 12.5 µg/mL | 2
Nc1ncccc1C(=O)NCc1ccc(Oc2cccc(F)c2)s1 | 0.78 µg/mL (≈ 2.27 µM) | 0.05 µg/mL (≈ 0.146 µM) | 0.1 µg/mL (≈ 0.291 µM) | 128 | 12.5 µg/mL (≈ 36.4 µM) | 2
OC(Cn1cncn1)(Cn1cncn1)c1ccc(F)cc1F [FLUCONAZOLE] | – | 0.39 µg/mL (≈ 1.27 µM) | 6.25 µg/mL (≈ 20.4 µM) | 1 | 6.25 µg/mL (≈ 20.4 µM) | –
O=C(NCc1ccc(Oc2ccccc2)s1)c1cnc2[nH]ccc2c1 | 3.13 µg/mL (≈ 8.96 µM) | 0.39 µg/mL (≈ 1.12 µM) | 0.2 µg/mL (≈ 0.572 µM) | >64 | > 12.5 µg/mL | 2
